# An excerpt weighted towards active compounds, which were near 4.1% of everything screened.
# TAG inh = inhibitors of triacylglycerol accumulation. H9c2 cells, Nile Red lipid (TAG) fluorescence; cells loaded with 200 µM oleic acid. inhibition, % at 12.5 µM. hit rate 0.66% among 230,000;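 active = pattern-corrected inhibition of lipid staining of at least 50% with the nuclear-stain viability signal not falling by more than 50%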;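 note: 0% = DMSO wells and 100% = triacsin C control wells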
# Efflux pump inh = inhibitors of Candida antifungal efflux pumps expressed in yeast; hit rate 0.44% among 330,000; inhibition, % at 10 µM; AID 485275; S. cerevisiae Candida pump triplex, Nile Red efflux;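 active = plate passing quality check with inhibition over a set limit, or well fluorescence over plate mean plus 4 SD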;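 note: Nile Red retained in pooled yeast measured as flow cytometry median fluorescence; 0% = buffer negative control and 100% = Enniatin B positive control; higher means more Nile Red kept so more efflux inhibition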
# AHR activator = human AHR activation; P35869; AHR-responsive luciferase reporter cells, luminescence; activation, % at 5 µM; hit rate 2.5% among 320,000; in the data active = activation above about 47%;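 note: 0% = vehicle wells and 100% = reference agonist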
# Target sequence (P35869 whole entry, looked up): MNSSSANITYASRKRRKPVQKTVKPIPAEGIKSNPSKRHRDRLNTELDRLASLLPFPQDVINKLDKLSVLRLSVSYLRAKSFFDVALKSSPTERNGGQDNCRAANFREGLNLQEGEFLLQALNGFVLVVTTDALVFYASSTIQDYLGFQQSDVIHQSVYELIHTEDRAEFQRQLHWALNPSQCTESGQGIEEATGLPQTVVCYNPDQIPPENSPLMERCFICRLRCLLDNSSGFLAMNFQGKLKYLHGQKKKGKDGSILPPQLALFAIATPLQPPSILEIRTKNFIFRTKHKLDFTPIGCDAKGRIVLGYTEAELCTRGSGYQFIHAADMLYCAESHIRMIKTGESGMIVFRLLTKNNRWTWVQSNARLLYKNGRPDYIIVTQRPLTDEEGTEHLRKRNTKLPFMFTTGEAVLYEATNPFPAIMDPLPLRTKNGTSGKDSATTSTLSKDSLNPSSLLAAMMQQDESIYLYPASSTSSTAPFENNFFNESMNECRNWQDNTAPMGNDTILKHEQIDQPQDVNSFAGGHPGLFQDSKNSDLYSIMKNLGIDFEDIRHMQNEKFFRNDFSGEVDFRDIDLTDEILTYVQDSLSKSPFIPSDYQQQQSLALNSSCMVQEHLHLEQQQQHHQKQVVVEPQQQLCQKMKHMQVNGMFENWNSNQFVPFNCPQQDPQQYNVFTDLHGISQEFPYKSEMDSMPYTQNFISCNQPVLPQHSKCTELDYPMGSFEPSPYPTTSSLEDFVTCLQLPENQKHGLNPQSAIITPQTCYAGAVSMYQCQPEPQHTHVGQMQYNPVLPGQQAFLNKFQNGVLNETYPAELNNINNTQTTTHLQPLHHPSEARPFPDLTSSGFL
# TbMetRS inhib = blocks T. brucei methionyl-tRNA synthetase activity; hit rate 0.4% among 360,000; purified T. brucei MetRS, ATP depletion, Kinase-Glo luminescence; inhibition, % at 11.9 µM; AID 624268;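 active = inhibition above a per-plate cutoff of the control wells' mean inhibition plus 3 SD, cut at about 5.5% in these data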;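 note: 0% = DMSO wells median and 100% = median of wells with control inhibitor compound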
#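 Test system – parasite MetRS enzyme · Reagent – substrates ATP, L-methionine and bulk Escherichia coli tRNA · Doses – 11.9 µM compound single dose, 0.9% DMSO · Times – 15 min enzyme-compound preincubation, 2 h reaction, 10 min detection, 25 °C · Signal – Kinase-Glo luminescence, ATP depletion format · Controls – DMSO-only wells as low control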
# SMARCA2 act = activators of SMARCA2 function. activation, % at 9.1 µM. AID 652017. MG213 cells, MMTV-luciferase reporter, dexamethasone, overnight. hit rate 1% among 370,000; in the data active = activation above about 7.8%;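 note: 0% = vehicle wells and 100% = reference activator wells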
# SMARCA2 act conf = SMARCA2 activation, confirmation screen; AID 652260; MG213 cells, MMTV-luciferase with dexamethasone, luminescence, overnight; MG213 cells expressing E1A, Rb sequestered; DMSO wells 0%, reference activator 100%; hit rate 30% among 3,500; shares compounds with SMARCA2 act; activation, % at 9.1 µM;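 active = activation above its plate's cutoff, the mean activation of tested wells plus 3 SD, cut at about 7.9% in these data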
# GAL4-VP16 Luc = GAL4-VP16 reporter activation counter-screen; shares compounds with SMARCA2 act; hit rate 41% among 3,500; HEK293 GAL4-VP16 pG5luc reporter, luciferase luminescence; scaled: DMSO wells 0%, SAHA wells 100%; AID 686939; activation, % at 9.1 µM;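 active = activation above the solvent-only control well mean plus 3 SD, averaged across control plates, cut at about 5.2% in these data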
# The depositor's hits bear a star; x = not tested or not shown.
SMILES,TAG inh,Efflux pump inh,AHR activator,TbMetRS inhib,SMARCA2 act,SMARCA2 act conf,GAL4-VP16 Luc
O=c1c2[nH]c3cccc(Cl)c3c2ncn1CC1CCCO1 (stereo not drawn),2.7,0.0,21.2,-0.3,8.2*,4.6,3.4
COc1cccc(N2CCN(c3nc(-c4ccccc4C)cc(=O)[nH]3)CC2)c1,x,0.0,x,-0.8,13.3*,36.0*,1.3
O=C(Nc1ccc(F)cc1F)C1CCN(S(=O)(=O)c2cccnc2)CC1,x,-0.1,0.3,-0.7,8.3*,-0.1,-0.3
O=C(c1c[nH]c2ccccc12)N1CCN(Cc2ccccc2)CC1,-4.3,0.5,17.7,0.8,1.6,x,x
CN(C)c1cccc(CNC(=O)c2csc([C@@H]3O[C@H](CO)[C@H](O)[C@H](O)[C@H]3O)n2)c1,12.4,x,x,-0.2,-1.5,x,x
Oc1ccc(NC(=S)N=Nc2c(O)[nH]c3ccccc23)cc1,3.2,-0.1,7.1,0.3,9.7*,4.4,14.7*
CC(=O)c1cccc(NC(=S)NC(=O)c2ccccc2Cl)c1,x,0.0,16.8,0.1,5.1,x,x
Cc1ccccc1-c1cc2nc(NCc3ccncc3)n(C)c(=O)c2s1,13.6,x,x,0.3,11.3*,3.3,2.8
O=[N+]([O-])c1cccnc1NCCc1c[nH]c2ccccc12,x,-0.1,24.0,-1.0,8.8*,12.6*,8.4*
CCCCOCCCNC(=O)C[C@H]1C[C@@]2(C(=O)OC)C(=C[C@H](C(C)C)O[C@@H]2C2CC2)N(Cc2ccc3c(c2)OCO3)C1=O,x,x,x,x,-2.9,x,x
CCn1c(C)cc(C(=O)COC(=O)c2cccnc2SC)c1C,16.8,-0.1,-0.3,-0.2,11.4*,8.0*,8.5*
O=C(NC(=S)Nc1cccnc1Cl)c1ccc(Cl)cc1,x,0.1,21.1,0.1,9.9*,2.9,8.9*
COc1c(C(=O)NNC(=O)c2ccccc2)csc1Br,-11.8,-0.1,22.7,-0.2,15.7*,3.1,7.0*
CCOC(=O)CC[C@@]1(C(=O)OCC)C[C@@H](CC(=O)NCc2cccc3ccccc23)C(=O)N2CCCC=C21,x,x,x,x,-2.4,x,x
COC(=O)[C@]12C[C@H](CC(=O)NCc3cccc(C(F)(F)F)c3)C(=O)N(Cc3ccco3)C1=C[C@H](C(C)(C)C)O[C@@H]2C,x,x,x,x,-3.2,x,x
CC(C)CNC(=O)OCc1cn(Cc2ccc(Cl)cc2)nn1,x,x,x,x,-2.1,x,x
O=C(/C=C/c1ccc([N+](=O)[O-])cc1)NCc1cccnc1,-15.6,0.0,28.0,-1.4,-1.3,x,x
Cc1cc(-c2ccc(Cl)cc2)c2cnn(C(C)C)c2n1,x,-0.2,4.9,0.2,-1.5,x,x
COc1cccc(-c2sc3ccccc3c2-c2ccc(OCCN(C)C)cc2)c1,21.2,2.4,-0.6,-0.3,-1.4,x,x
Cc1ccc(O)c(NC(=O)CN(C)S(=O)(=O)c2ccc(Cl)cc2)c1,-7.9,0.0,8.8,-0.4,10.9*,0.9,1.2
C[C@H]1CN(c2ccc(N3CCNC[C@@H]3C)cc2C#N)CCN1Cc1ccccc1,x,x,x,x,10.7*,-2.0,-0.1
COc1cc2c3nnc(-c4ccccc4)c-3cn(Cc3ccccc3F)c2cc1OC,x,0.1,0.8,x,9.9*,17.6*,2.2
O=C(Nc1cccc(-c2ccc(N3CCCCC3)nn2)c1)C(F)(F)F,x,0.4,-8.4,-0.1,-2.7,x,x
O=C(OC12CCCN(C1)/C(=C/c1ccccc1)C2)c1ccc(F)cc1 (stereo not drawn),x,x,x,x,-6.0,x,x
CCCCCC[n+]1c(-c2ccccc2)csc1Nc1ccccc1,x,1.4,1.5,-0.4,3.1,x,x
SMILES,TAG inh,Efflux pump inh,AHR activator,TbMetRS inhib,SMARCA2 act,SMARCA2 act conf,GAL4-VP16 Luc
CC1CCCC(C)N1C(=O)c1ccccc1 (stereo not drawn),x,x,x,x,2.3,x,x
Cc1cnc(NC(=O)Nc2ccc(Cl)cc2)s1,6.7,0.0,11.8,0.5,12.3*,8.3*,11.4*
O=C(C1CCN(c2cncnc2)CC1)N1CCOCC1,x,x,x,x,-1.8,x,x
C[C@H]1CN([C@@H](C)CO)C(=O)CCCn2cc(nn2)CO[C@@H]1CN(C)C(=O)c1ccc(N2CCN(C)CC2)cc1,x,x,x,-0.7,8.2*,-1.2,-0.8
Cc1cc(C)nc(Nc2ccccc2Cl)n1,2.9,-0.1,5.6,-1.3,12.4*,1.6,1.3
CCS(=O)(=O)c1ncc(Cl)c(C(=O)Nc2ccccc2OC)n1,x,0.1,35.0,-0.3,3.0,x,x
CCC(=O)Nc1ccc2c(c1)C(=O)N(C)[C@@H]1CC[C@@H](CC(=O)OC)O[C@H]1CO2,x,x,x,x,-3.9,x,x
COC1=C[C@H](C(=O)NCc2ccc(Br)cc2)[C@H](C)[C@@H](c2ccccc2)CC1=O,x,x,x,x,-1.2,x,x
CC1CCc2c(sc(NC(=O)C3CCCO3)c2C#N)C1 (stereo not drawn),1.0,0.0,-1.2,-1.6,14.4*,3.7,11.6*
Cc1cc(Oc2cccnc2)ccc1NC(=O)Cc1cn(C)c2ccccc12,x,x,x,x,-0.9,x,x
Cc1nc2ccc(NC(=O)c3cc(F)cc(F)c3)cc2c(=O)[nH]1,x,x,x,x,-5.0,x,x
Cc1cc(Cl)c2oc(C(=O)NCCC3CCCCO3)c(C)c2c1 (stereo not drawn),-14.1,-6.4,18.6,-0.3,8.9*,3.4,4.8
Cc1ccccc1NC(=O)C1CCCN1S(=O)(=O)c1cccnc1 (stereo not drawn),x,x,x,x,2.5,x,x
CSc1ncccc1C(=O)OCC(=O)NC1CCCC1,2.9,-0.4,-0.6,-0.4,8.6*,-1.4,-0.2
Cn1c(N)c(C(=O)Nc2ccccc2)c(=O)[nH]c1=O,x,x,-2.3,x,-0.9,x,x
COc1cc(/C=N/n2c(-c3cc(-c4ccccc4)n[nH]3)n[nH]c2=S)ccc1OCc1ccccc1,x,x,x,x,3.9,x,x
C=CCN1C(=O)[C@@H](CC(=O)NCCc2ccccc2OC)[C@]2(C(=O)OCC)CCCCC/C=C/12,x,x,x,x,-3.9,x,x
O=C(Nc1ccc2c(c1)OCO2)c1cnc(Cl)c(Cl)c1,-4.2,x,x,-0.3,5.3,x,x
O=C(O)c1ccccc1Cc1nc2cc(Cl)ccc2c(=O)[nH]1,-7.7,-0.1,0.8,-0.2,0.1,x,x
C=CC[C@H](CC(=O)N(CCO)Cc1ccccc1)C(=O)N[C@H](COC(=O)[C@@H](CC=C)Cc1ccc(F)cc1)C(C)(C)C,37.3,0.0,0.3,-0.2,-1.1,x,x
COc1ccc(NC(=O)N(C)C[C@@H]2OCc3cnnn3CCCC(=O)N([C@@H](C)CO)C[C@@H]2C)cc1,x,x,x,x,-4.4,x,x
CC(=O)N1C[C@H]2CON(C)[C@H]2C[C@H]1c1ccccc1-c1ccccc1,x,x,x,x,3.8,x,x
O=C(NC1CC1)c1scc2c1OCCO2,-15.7,0.1,-3.5,-0.4,8.2*,4.4,-0.7
CCSc1nnc(NC(=O)c2csc(C)c2)s1,x,-0.4,-0.9,0.2,8.1*,5.0,8.8*
